Test results from ChEMBL document CHEMBL1133671, “Synthesis and SAR of new 5-phenyl-3-ureido-1,5-benzodiazepines as cholecystokinin-B receptor antagonists” (J Med Chem, 2000).

Tests used:
[1] = molecular target: T1, Cholecystokinin receptor type A (Rattus norvegicus, UniProt P30551); assay: In vitro inhibition of binding of [3H]pCCK-8 against Cholecystokinin type A receptor of rat pancreatic membranes; assay type: cell membranes, Membrane
T1 sequence (P30551 whole entry): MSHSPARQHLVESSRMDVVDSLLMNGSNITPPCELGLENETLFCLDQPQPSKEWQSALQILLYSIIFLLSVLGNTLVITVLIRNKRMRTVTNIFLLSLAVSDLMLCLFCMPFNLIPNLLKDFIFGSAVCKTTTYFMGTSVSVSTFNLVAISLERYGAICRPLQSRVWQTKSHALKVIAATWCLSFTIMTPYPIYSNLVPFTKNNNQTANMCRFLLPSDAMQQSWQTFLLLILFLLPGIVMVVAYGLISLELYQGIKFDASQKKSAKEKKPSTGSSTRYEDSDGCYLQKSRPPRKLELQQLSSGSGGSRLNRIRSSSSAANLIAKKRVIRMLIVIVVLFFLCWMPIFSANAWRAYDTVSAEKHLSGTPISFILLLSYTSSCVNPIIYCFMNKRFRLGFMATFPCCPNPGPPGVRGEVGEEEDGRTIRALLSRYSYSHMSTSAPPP
Method in brief: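 Radioligand displacement of [3H]CCK-8S from membranes: rat pancreas for the CCK-A receptor and guinea-pig cerebral cortex for the CCK-B receptor, using slightly modified published methods. Values are means of n experiments.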

Cavia porcellus = organism: Cavia porcellus; assay: Selectivity factor between CCK-B and CCK-A receptors
[2] = molecular target: T1, Cholecystokinin receptor type A; assay: Inhibition by displacing [3H]CCK-8S against Cholecystokinin type A receptor of rat pancreatic membranes
Mus musculus [3] = assay: Anxiolytic effect in the mouse black / white box model, when administered intravenously; assay type: functional; conditions: iv
Method in brief: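 Naive mice were placed in an activity box with a brightly illuminated section, and the time they spent there was recorded. The effect was assessed over a dose series and reported as an ED50.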

Mus musculus [4] = assay: Anxiolytic effect in the mouse black / white box model, when administered orally (po); assay type: functional
Method in brief: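 Naive mice placed in an activity box with a brightly illuminated section. The read-out was the time the mice remained in the lit section. Dose-related effects were assessed, and an ED50 value was derived.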

Rattus norvegicus [5] = assay: Anxiolytic effect in the rat social interaction test against FG 7142, when administered intraperitoneally; assay type: functional; conditions: ip
Rattus norvegicus [6] = assay: Anxiolytic effect in the rat social interaction test, when administered orally (po); assay type: functional
Rattus norvegicus [7] = organism: Rattus norvegicus; assay: pKB determined against pentagastrin-induced acid secretion in isolated rat gastric mucosa; assay type: functional
Method in brief: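 Isolated rat gastric mucosa used as a gastrin-receptor preparation; acid secretion stimulated with pentagastrin and antagonism expressed as pKB.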

[8] = molecular target: T2, Cholecystokinin receptor type A (Cavia porcellus) (UniProt Q63931); conditions: Gall bladder
T2 sequence (whole entry): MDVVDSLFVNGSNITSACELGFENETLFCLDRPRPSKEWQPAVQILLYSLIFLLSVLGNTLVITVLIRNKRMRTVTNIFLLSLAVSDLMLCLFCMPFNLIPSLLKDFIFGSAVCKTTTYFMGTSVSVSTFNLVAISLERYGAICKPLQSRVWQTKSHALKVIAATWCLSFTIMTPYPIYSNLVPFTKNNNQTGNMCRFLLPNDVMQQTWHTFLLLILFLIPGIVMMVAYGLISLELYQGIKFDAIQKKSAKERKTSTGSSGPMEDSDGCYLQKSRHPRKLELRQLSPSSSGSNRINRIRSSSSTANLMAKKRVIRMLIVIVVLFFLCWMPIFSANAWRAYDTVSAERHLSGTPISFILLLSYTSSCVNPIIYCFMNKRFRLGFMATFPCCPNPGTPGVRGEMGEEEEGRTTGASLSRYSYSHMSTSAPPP

[9] = molecular target: T2, Cholecystokinin receptor type A (Cavia porcellus)
[10] = molecular target: T3, Gastrin/cholecystokinin type B receptor (Homo sapiens) (UniProt P32239); conditions: Cavia porcellus
T3 sequence (whole entry): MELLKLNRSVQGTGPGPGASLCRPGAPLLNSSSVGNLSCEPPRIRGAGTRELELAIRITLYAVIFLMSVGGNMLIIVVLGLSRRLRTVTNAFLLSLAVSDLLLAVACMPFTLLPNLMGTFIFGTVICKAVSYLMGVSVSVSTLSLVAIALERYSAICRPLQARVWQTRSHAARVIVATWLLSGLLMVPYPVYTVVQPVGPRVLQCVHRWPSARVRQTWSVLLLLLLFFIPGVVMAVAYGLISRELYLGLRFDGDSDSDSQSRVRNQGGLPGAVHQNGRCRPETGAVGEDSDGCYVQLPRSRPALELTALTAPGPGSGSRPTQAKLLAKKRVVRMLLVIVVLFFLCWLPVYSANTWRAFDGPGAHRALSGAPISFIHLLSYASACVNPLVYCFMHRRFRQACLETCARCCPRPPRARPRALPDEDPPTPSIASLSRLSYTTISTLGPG

`O=C(Nc1ccc(O)cc1)NC1C(=O)N(CC23C[C@H]4C[C@@H](C2)C[C@@H](C3)C4)c2ccccc2N(c2ccccc2)C1=O` (single isomer, unassigned; (+)) showed a Ki [1] of 20400 nM and a Ratio (Cavia porcellus) of 30900.

With `O=C(Nc1ccccc1)NC1C(=O)N(CC23C[C@H]4C[C@@H](C2)C[C@@H](C3)C4)c2ccccc2N(c2ccccc2)C1=O` (single isomer, unassigned; (+)) [listing 1 of 2 here] the Ki [1] was 1620 nM, the Ki [2] was 1480 nM and the ED50 (Mus musculus [3]) was 0.03 µg/kg. It also gave an ED50 (Mus musculus [4]) of 0.05 µg/kg, an ED50 (Rattus norvegicus [5]) of 10 µg/kg and an ED50 (Rattus norvegicus [6]) of 1.6 µg/kg. The pKB (Rattus norvegicus [7]) was 7.4.

In the case of `CCOC(=O)CCCOc1ccc(NC(=O)NC2C(=O)N(CC34C[C@H]5C[C@@H](C3)C[C@@H](C4)C5)c3ccccc3N(c3ccccc3)C2=O)cc1` (single isomer, unassigned; (+)), the Ki [1] is reported as > 10000 nM and the Ratio (Cavia porcellus) is reported as > 1900.

`O=C(Nc1ccccc1)NC1C(=O)N(CC23C[C@H]4C[C@@H](C2)C[C@@H](C3)C4)c2ccccc2N(c2ccccc2)C1=O` (single isomer, unassigned; (+)) [listing 2 of 2 here] showed a pKB [8] of 5.8, a pKB [9] of 5.9 and a pKB [10] of 8.9.

With `Cc1cccc(NC(=O)N[C@@H]2N=C(c3ccccc3)c3ccccc3N(C)C2=O)c1` [L-365260] the Ki [2] was 0.148 nM.
